ABHD4 inh: inhibits mouse alpha/beta hydrolase domain 4; purified mABHD4, FP-Rh probe fluorescence polarization; inhibition, % at 8.92 µM; 370,000 tested, 0.54% active; AID 720543;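 active means inhibition exceeding the mean over every tested compound plus 3 SD, cut at about 30% in these data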;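 further: 0% = plate median of compound wells and 100% = S159A mutant with DMSO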
Target sequence (Q8VD66 whole entry, looked up, the tested form may be a part): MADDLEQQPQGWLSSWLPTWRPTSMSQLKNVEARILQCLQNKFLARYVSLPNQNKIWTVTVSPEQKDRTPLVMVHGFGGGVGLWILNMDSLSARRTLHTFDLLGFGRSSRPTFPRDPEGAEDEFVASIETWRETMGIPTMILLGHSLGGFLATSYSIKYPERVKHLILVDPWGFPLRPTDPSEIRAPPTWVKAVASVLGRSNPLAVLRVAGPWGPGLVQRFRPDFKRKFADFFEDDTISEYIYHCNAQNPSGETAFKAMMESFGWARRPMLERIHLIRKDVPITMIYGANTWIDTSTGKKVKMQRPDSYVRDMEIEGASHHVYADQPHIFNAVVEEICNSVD
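Assay system: wild-type mouse ABHD4 protein; compound: single nominal dose of 8.92 µM, 0.89% DMSO final; schedule: 45 min + 60 min at 25 °C; measured by: FP readout, ex 525 nm / em 598 nm; evaluation: % inhibition of FP-Rh probe binding versus controls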
HTRA1 inhibitor: HTRA1 (human) protease inhibition | Q92743 | recombinant HTRA1, FP-rhodamine activity-based probe, fluorescence polarization | inhibition, % at 5.96 µM | 340,000 tested, 0.5% active | AID 504803; in the data active means inhibition above about 36%;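 further: 0% = enzyme with DMSO and 100% = wells lacking enzyme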
rCAG binder: binds r(CAG) RNA repeats | r(CAG) RNA repeat, TO-PRO-1 dye displacement fluorescence | inhibition, % at 3 µM | 370,000 tested, 1.3% active;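 active means inhibition above the plate cutoff, the mean of all test compounds on that plate plus 3 SD, cut at about 35% in these data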;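 further: 0% = DMSO alone and 100% = 100 µM mitoxantrone as full dye displacement; higher means more dye released from RNA so lower well fluorescence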
SIAE inh: inhibitors of human sialic acid acetylesterase SIAE. Q9HAT2. SIAE FP-Rh probe binding, fluorescence polarization. inhibition, % at 9.66 µM. 370,000 tested, 0.69% active. AID 1053197;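 active means inhibition above a cutoff: mean of compounds within the control limits plus 3 SD of those, cut at about 17% in these data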;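 further: 0% = plate median of compound wells and 100% = probe without SIAE protein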
TCR-CD3 inh: inhibitors of human TCR-CD3 interaction. TAMRA-labeled TCR probe fluorescence, biochemical. inhibition, % at 9.4 µM. 360,000 tested, 0.37% active. AID 651800; in the data active means inhibition above about 19%;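 further: recombinant mutant TCR 2C K166C tagged with TAMRA read by polarization; 0% = receptor in buffer alone and 100% = receptor with positive control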
rCAG binder conf: r(CAG) RNA repeat binding, confirmation | 4,300 tested, 70% active | shares compounds with rCAG binder | inhibition, % at 3 µM | AID 652065 | TO-PRO-1 dye displacement fluorescence;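 active means inhibition above a per-plate cutoff, the mean inhibition of sample wells plus 3 SD, cut at about 35% in these data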;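 further: loss of TO-PRO-1 fluorescence as compound displaces dye from 1x1 AA loop RNA; 0% = DMSO only wells and 100% = 100 µM mitoxantrone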
DNA CAG counter: DNA CAG dye complex inhibition counter-screen; 4,300 tested, 94% active; AID 652068; shares compounds with rCAG binder; d(CAG) DNA oligo TO-PRO-1 dye displacement, fluorescence; inhibition, % at 3 µM;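 active means inhibition above its plate's cutoff, the mean test-well inhibition plus 3 SD, cut at about 4.8% in these data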;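 further: 0% = DNA dye mix with DMSO and 100% = 100 µM mitoxantrone; hits displace the dye from DNA and so lower well fluorescence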
dCAG dye DR: counter-screen for rCAG binders: inhibitors of DNA CAG TO-PRO-1 complex. shares compounds with rCAG binder. DNA CAG/GTC duplex TO-PRO-1 dye displacement fluorescence. IC50, µM. 250 tested, 20% active. AID 686960; in the data active means IC50 below about 10 µM
The depositor's hits bear a star; / = not tested or not shown. Shown are actives, neighbours in structure and some others; about 2.5% of the full set was active somewhere.

SMILES	ABHD4 inh	HTRA1 inhibitor	rCAG binder	SIAE inh	TCR-CD3 inh	rCAG binder conf	DNA CAG counter	others
CS(=O)(=O)c1ccc2nc(NC(=O)c3ccc(NS(=O)(=O)c4ccc(F)c(F)c4)cc3)sc2c1	-22	-40	36*	-56	2	66*	27*
COc1ccc(CNC(=O)C2CCCN(S(=O)(=O)c3ccccc3)C2)cc1 (centres undefined)	-2	6	-6	-3	-6	/	/
COc1ccc(CCNC(=O)C(=O)NN=C2CCCCCCC2)cc1OC	4	0	-4	-2	-4	/	/
COc1cccc(/C=C2\SC(=S)N(C(C(=O)O)c3ccccc3)C2=O)c1OC (centres undefined)	1	-11	63*	0	7	63*	25*
Cc1cc(C)cc(-n2cccc2/C=C2/C(=N)N3C(=NC2=O)SN=C3S(C)(=O)=O)c1	-84	-82	89*	-58	-5	88*	61*
COc1ccc(OCC(=O)Nc2cccc(C(=O)Nc3ccccc3C(=O)O)c2)cc1	-14	-16	51*	-24	3	62*	17*
COc1cc(/C=N/N2CCN(Cc3ccccc3)CC2)cc(OC)c1OC	-1	1	0	8	-2	/	/
COC(=O)c1ccccc1NC(=O)CNc1ccc(F)c(S(=O)(=O)N2CCOCC2)c1	4	-2	4	14	-1	/	/
CC(c1ccccc1)C(NC(=O)OCC1c2ccccc2-c2ccccc21)C(=O)O (centres undefined)	-5	-7	46*	0	-2	42*	8.9*
CCOC(=O)C1=C(C)N=c2sc(=Cc3ccc(OCC(=O)O)cc3)c(=O)n2C1c1ccc(SC)cc1 (centres undefined)	-55	/	82*	-54	6	71*	37*
CCN(CC)c1ccc(C=C2C(=O)OC3(CCCCC3)OC2=O)cc1	-58	-47	-4	-130	-54	/	/
COc1cccc(C(=O)NCC(=O)NNc2ncnc(N)c2[N+](=O)[O-])c1	10	3	7	-4	-1	/	/
O=C(O)c1cccc(S(=O)(=O)Nc2ccc3[nH]c(=O)[nH]c3c2)c1	11	2	0	0	-3	/	/
CC(=O)Oc1ccc(C(=O)Nc2cccc(C(=O)Nc3ccccc3C(=O)O)c2)cc1	-15	28	50*	-18	-9	44*	12*
COc1cc2ncnc(NCc3cccc(F)c3F)c2cc1OC	-7	2	2	-5	-3	/	/
Cc1cc(N2C(=O)C(O)=C(C(=O)c3cc4ccccc4o3)C2c2ccc(Br)cc2)no1 (centres undefined)	-11	-18	34	0	-3	/	/
CC1(C(=O)NS(=O)(=O)Cc2ccccc2C(F)(F)F)CCN1C(=O)c1ccccc1 (centres undefined)	5	/	8	6	6	/	/
Cc1cc(/C=N/NC(=O)C(O)(c2ccccc2)c2ccccc2)c(C)n1-c1ccc(C(=O)O)cc1	25	-5	35*	-4	6	28	12*
COc1ccc(-c2csc(NC(=O)c3ccccc3NS(=O)(=O)c3ccc(F)c(F)c3)n2)cc1	-46	-48	89*	-25	2	90*	75*
COCc1cc(=O)n2[nH]c(-c3ccc(C)cc3)cc2n1	2	4	5	-4	3	/	/
Cc1oc(C(C)(C)C)cc1C(=O)Nc1ccc(N2CCOCC2)cc1	0	2	-5	-1	3	/	/
CS(=O)(=O)c1ccccc1C(=O)Nc1ccccc1Cc1ccccc1	-8	4	-1	6	-10	/	/
CC(=O)NC(c1cc(Cl)c2ccccc2c1O)C(C)C (centres undefined)	-7	-11	-5	14	-1	/	/
Cc1ccc(S(=O)(=O)Cc2ccc(C(=O)N3CCN(c4cccc(C)c4C)CC3)o2)cc1	-8	-17	5	1	-5	/	/

Source: PubChem (The Scripps Research Institute Molecular Screening Center)
